Assay results as given in ChEMBL document CHEMBL1132709, “Novel cyclopropapyrroloindole derivative (AT-3510) bearing methoxycarbonyl and trifluoromethyl groups” (J Med Chem, 1999).
Values after ≈ are worked out from the molar mass of the structure shown.

Legend:
[1] = system: Mus musculus; test: In vivo antitumor activity is the measure of tumor growth inhibition of Colon 26 murine […] cells.; assay type: functional
Outline: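 Colon 26 cells (10^6/mouse) inoculated sc into male CDF1 mice on day 0; single iv dose on day 7. Tumor growth inhibition expressed as percentage versus untreated group.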

[2] = system: Mus musculus; test: In vivo concentration required to inhibit the Colon 26 murine […] cell growth by 50%; assay type: functional
[3] = Ratio between max dose within 10% body weight loss and tumor growth inhibition; assay type: functional
Outline: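 Ratio of maximum dose within 10% body weight loss to the dose giving 50% tumor growth inhibition, in sc Colon 26-bearing mice dosed iv.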

[4] = system: Mus musculus; test: In vivo antitumor activity (0.25 mg/Kg) is the measure of tumor growth inhibition of colon 26 murine […] cells.; assay type: functional
Outline: (§1)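 Colon 26 cells (10^6/mouse) inoculated sc into male CDF1 mice on day 0; drug given iv on day 7. Read-out is percentage tumor growth inhibition versus the untreated group.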

[5] = system: HeLa; test: Concentration required to inhibit the growth of HeLaS3 human uterine cervix carcinoma cells by 50%; assay type: functional, cell-based
[6] = system: Mus musculus; test: In vivo antitumor activity (0.5 mg/Kg) is the measure of tumor growth inhibition of colon 26 murine […] cells.; assay type: functional; outline: as §1
[7] = system: Mus musculus; test: In vivo antitumor activity (0.125 mg/Kg) is the measure of tumor growth inhibition of colon 26 murine […] cells.; assay type: functional; outline: as §1
[8] = system: P338; test: In vitro concentration required to inhibit the growth of […] murine leukemia cells by 50%; assay type: functional, cell-based; details: Mus musculus
[9] = system: Mus musculus; test: In vivo antitumor activity (0.25 mg/Kg) is the measure of increase in life span of mice bearing P388 murine leukemia cells; 2/2 cured mice (>60-day survivors); assay type: functional, organism-based
[10] = system: Mus musculus; test: In vivo antitumor activity (0.584 mg/kg) is the measure of tumor growth inhibition of human tumor xenograft WiDr (colon) implanted sc in mice.; assay type: functional
Outline: (§2)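 Tumor fragments (2–3 mm3) implanted sc into female BALB/cA Jcl-nu mice on day 0. A single iv dose was given once tumor volume reached about 100 mm3. Read-out is percentage of maximum tumor growth inhibition versus the untreated group.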

[11] = system: Mus musculus; test: In vivo antitumor activity (0.584 mg/kg) is the measure of tumor growth inhibition of human tumor xenograft HCT116 (colon) implanted sc in mice.; assay type: functional; outline: as §2
[12] = system: Mus musculus; test: In vivo antitumor activity (0.584 mg/kg) is the measure of tumor growth inhibition of human tumor xenograft NUGC-3 (stomach) implanted sc in mice.; assay type: functional; outline: as §2
[13] = system: Mus musculus; test: In vivo antitumor activity (0.584 mg/kg) is the measure of tumor growth inhibition of human tumor xenograft DLD-1 (colon) implanted sc in mice.; assay type: functional; outline: as §2
[14] = system: Mus musculus; test: In vivo antitumor activity (9.81 mg/kg) is the measure of tumor growth inhibition of human tumor xenograft DLD-1 (colon) implanted sc in mice.; assay type: functional, organism-based; outline: as §2
[15] = system: Mus musculus; test: In vivo antitumor activity (9.81 mg/kg) is the measure of tumor growth inhibition of human tumor xenograft HCT116 (colon) implanted sc in mice.; assay type: functional, organism-based; outline: as §2
[16] = system: Mus musculus; test: In vivo antitumor activity (9.81 mg/kg) is the measure of tumor growth inhibition of human tumor xenograft NUGC-3 (stomach) implanted sc in mice.; assay type: functional, organism-based; outline: as §2
[17] = system: Mus musculus; test: In vivo antitumor activity (9.81 mg/kg) is the measure of tumor growth inhibition of human tumor xenograft WiDr (colon) implanted sc in mice.; assay type: functional, organism-based; outline: as §2

COC(=O)c1c(C(F)(F)F)[nH]c2c(OC(=O)N3CCN(C)CC3)cc3c(c12)[C@H](CCl)CN3C(=O)c1cc2cc(NC(=O)c3cc4c(OC)c(OC)c(OC)cc4cn3)ccc2[nH]1
TGI [1]: 89% | TGI50 [2]: 0.13 mg/kg | Ratio [3]: 3.9

COC(=O)c1c(C(F)(F)F)[nH]c2c(OC(=O)N3CCN(C)CC3)cc3c(c12)[C@H](CCl)CN3C(=O)c1cc2cc(NC(=O)c3cc4ccc(OC)cc4o3)ccc2[nH]1
TGI [1]: 89% | TGI50 [2]: 0.108 mg/kg | Ratio [3]: 4.6

COC(=O)c1c(C(F)(F)F)[nH]c2c(OC(=O)N3CCN(C)CC3)cc3c(c12)[C@H](CCl)CN3C(=O)c1cc2cc(NC(=O)c3cc4cc(OC)c(OC)c(OC)c4o3)ccc2[nH]1
TGI [1]: 90% | TGI50 [2]: 0.0533 mg/kg | Ratio [3]: 4.5

COC(=O)c1c(C(F)(F)F)[nH]c2c(O)cc3c(c12)[C@H](CCl)CN3C(=O)c1cc2cc(NC(=O)c3cc4ccc(OC)cc4cn3)ccc2[nH]1
TGI [4]: 82% | IC50 [5]: 0.11 ng/mL (≈ 0.159 nM)

COC(=O)c1c(C(F)(F)F)[nH]c2c(O)cc3c(c12)[C@H](CCl)CN3C(=O)c1cc2cc(NC(=O)c3cc4c(OC)c(OC)c(OC)cc4[nH]3)ccc2[nH]1
TGI [6]: 95% | IC50 [5]: 0.94 ng/mL (≈ 1.27 nM)

COC(=O)c1c(C(F)(F)F)[nH]c2c(OC(=O)N3CCN(C)CC3)cc3c(c12)[C@H](CCl)CN3C(=O)c1cc2cc(NC(=O)c3cc4cc(OC)ccc4o3)ccc2[nH]1.Cl
TGI [1]: 86% | TGI50 [2]: 0.148 mg/kg | Ratio [3]: 6.8

COC(=O)c1c(C(F)(F)F)[nH]c2c(OC(=O)N3CCN(C)CC3)cc3c(c12)[C@H](CBr)CN3C(=O)c1cc2cc(OC)c(OC)c(OC)c2[nH]1
Ratio [3]: 11.7

COC(=O)c1c(C(F)(F)F)[nH]c2c1[C@@]13C[C@@H]1CN(C(=O)c1cc4cc(NC(=O)c5cc6ccccc6o5)ccc4[nH]1)C3=CC2=O
Ratio [3]: 4.3

COC(=O)c1c(C(F)(F)F)[nH]c2c(O)cc3c(c12)[C@H](CCl)CN3C(=O)c1cc2cc(NC(=O)c3cc4ccccc4cn3)ccc2[nH]1 (racemic)
TGI [4]: 82% | IC50 [5]: 0.24 ng/mL (≈ 0.363 nM)

COC(=O)c1c(C(F)(F)F)[nH]c2c(O)cc3c(c12)[C@H](CCl)CN3C(=O)c1cc2cc(NC(=O)c3cc4cccc(OC)c4o3)ccc2[nH]1 (racemic)
TGI [6]: 96% | IC50 [5]: 0.51 ng/mL (≈ 0.749 nM)

COC(=O)c1c(C(F)(F)F)[nH]c2c(O)cc3c(c12)[C@H](CCl)CN3C(=O)c1cc2cc(NC(=O)c3ccc4ccccc4c3)ccc2[nH]1 (racemic)
TGI [6]: 84% | IC50 [5]: 0.22 ng/mL (≈ 0.333 nM)

COC(=O)c1c(C(F)(F)F)[nH]c2c(O)cc3c(c12)[C@H](CCl)CN3C(=O)c1cc2cc(NC(=O)c3cc4cc(OC)c(OC)c(OC)c4o3)ccc2[nH]1 (racemic)
TGI [7]: 74% | IC50 [5]: 0.17 ng/mL (≈ 0.229 nM)

COC(=O)c1c(C(F)(F)F)[nH]c2c1[C@@]13C[C@@H]1CN(C(=O)c1cc4cc(NC(=O)c5cc6ccccc6o5)ccc4[nH]1)C3=CC2=O (racemic) [listing 1 of 2 here]
IC50 [8]: 0.53 ng/mL (≈ 0.862 nM)

COC(=O)c1c(C(F)(F)F)[nH]c2c(O)cc3c(c12)[C@H](CCl)CN3C(=O)c1cc2cc(NC(=O)c3cc4c(OC)cccc4o3)ccc2[nH]1 (racemic)
TGI [6]: 83% | IC50 [5]: 0.87 ng/mL (≈ 1.28 nM)

COC(=O)c1c(C(F)(F)F)[nH]c2c(O)cc3c(c12)[C@H](CCl)CN3C(=O)c1cc2cc(OC)c(OC)c(OC)c2[nH]1 (racemic)
IC50 [5]: 0.25 ng/mL (≈ 0.43 nM)

COC(=O)c1c(C(F)(F)F)[nH]c2c(O)cc3c(c12)[C@H](CCl)CN3C(=O)c1cc2cc(NC(=O)c3cc4cc(OC)c(OC)c(OC)c4[nH]3)ccc2[nH]1 (racemic)
TGI [4]: 83% | IC50 [5]: 0.2 ng/mL (≈ 0.27 nM)

COC(=O)c1c(C(F)(F)F)[nH]c2c1[C@@]13C[C@@H]1CN(C(=O)c1cc4cc(NC(=O)c5cc6ccccc6[nH]5)ccc4[nH]1)C3=CC2=O (racemic)
ILS [9]: 2/2 cured mice (>60-day survivors) | IC50 [8]: 0.86 ng/mL (≈ 1.4 nM)

COC(=O)c1c(C(F)(F)F)[nH]c2c(O)cc3c(c12)[C@H](CCl)CN3C(=O)c1cc2cc(NC(=O)c3cc4cccc(OC)c4cn3)ccc2[nH]1 (racemic)
TGI [4]: 90% | IC50 [5]: 0.51 ng/mL (≈ 0.737 nM)

COC(=O)c1c(C(F)(F)F)[nH]c2c(O)cc3c(c12)[C@H](CCl)CN3C(=O)c1cc2cc(NC(=O)c3cnc4ccccc4c3)ccc2[nH]1 (racemic)
TGI [6]: 84% | IC50 [5]: 1.5 ng/mL (≈ 2.27 nM)

COC(=O)c1c(C(F)(F)F)[nH]c2c(O)cc3c(c12)[C@H](CCl)CN3C(=O)c1cc2cc(NC(=O)c3cc4ccc(OC)cc4o3)ccc2[nH]1 (racemic)
TGI [6]: 94% | IC50 [5]: 0.12 ng/mL (≈ 0.176 nM)

COC(=O)c1[nH]c2c(c1C(=O)OC)[C@@]13C[C@@H]1CN(C(=O)c1cc4cc(NC(=O)c5cc6ccccc6o5)ccc4[nH]1)C3=CC2=O (racemic)
IC50 [8]: 0.66 ng/mL (≈ 1.09 nM)

COC(=O)c1c(C(F)(F)F)[nH]c2c1[C@@]13C[C@@H]1CN(C(=O)c1cc4cc(OC)c(OC)c(OC)c4[nH]1)C3=CC2=O (racemic)
IC50 [8]: 0.24 ng/mL (≈ 0.44 nM)

COC(=O)c1c(C(F)(F)F)[nH]c2c(O)cc3c(c12)[C@H](CCl)CN3C(=O)c1cc2cc(OC)c(OC)c(OC)c2o1 (racemic)
TGI [6]: 75% | IC50 [5]: 0.12 ng/mL (≈ 0.206 nM)

COC(=O)c1c(C(F)(F)F)[nH]c2c(O)cc3c(c12)[C@H](CCl)CN3C(=O)c1cc2c(OC)c(OC)c(OC)cc2[nH]1 (racemic)
IC50 [5]: 32 ng/mL (≈ 55 nM)

COC(=O)c1c(C(F)(F)F)[nH]c2c(O)cc3c(c12)[C@H](CCl)CN3C(=O)c1cc2cc(NC(=O)c3cc4cc(OC)ccc4o3)ccc2[nH]1 (racemic)
TGI [6]: 94% | IC50 [5]: 0.064 ng/mL (≈ 0.094 nM)

COC(=O)c1c(C(F)(F)F)[nH]c2c(O)cc3c(c12)[C@H](CCl)CN3C(=O)c1cc2cc(NC(=O)c3cc4ccccc4o3)ccc2[nH]1 (racemic)
TGI [6]: 85% | IC50 [5]: 0.53 ng/mL (≈ 0.814 nM)

COC(=O)c1c(C)[nH]c2c1[C@@]13C[C@@H]1CN(C(=O)c1cc4cc(OC)c(OC)c(OC)c4[nH]1)C3=CC2=O (racemic)
IC50 [8]: 0.34 ng/mL (≈ 0.692 nM)

COC(=O)c1c(C(F)(F)F)[nH]c2c(O)cc3c(c12)[C@H](CCl)CN3C(=O)c1cc2cc(NC(=O)c3cc4cc(OC)ccc4cn3)ccc2[nH]1 (racemic)
TGI [4]: 90% | IC50 [5]: 0.18 ng/mL (≈ 0.26 nM)

COC(=O)c1c(C(F)(F)F)[nH]c2c1[C@@]13C[C@@H]1CN(C(=O)c1cc4cc(OC)ccc4[nH]1)C3=CC2=O (racemic)
IC50 [8]: 0.23 ng/mL (≈ 0.474 nM)

COC(=O)c1c(C(F)(F)F)[nH]c2c(O)cc3c(c12)[C@H](CCl)CN3C(=O)c1cc2cc(NC(=O)c3cc4c(OC)cccc4cn3)ccc2[nH]1 (racemic)
TGI [7]: 67% | IC50 [5]: 0.2 ng/mL (≈ 0.289 nM)

COC(=O)c1[nH]c2c(c1C(=O)OC)[C@@]13C[C@@H]1CN(C(=O)c1cc4cc(NC(=O)c5cc6ccccc6[nH]5)ccc4[nH]1)C3=CC2=O (racemic)
IC50 [8]: 0.31 ng/mL (≈ 0.514 nM)

COC(=O)c1c(C(F)(F)F)[nH]c2c1[C@@]13C[C@@H]1CN(C(=O)c1cc4cc(NC(=O)c5cc6ccccc6o5)ccc4[nH]1)C3=CC2=O (racemic) [listing 2 of 2 here]
ILS [9]: 2/2 cured mice (>60-day survivors)

CCN(CC)c1ccc2cc(C(=O)Nc3ccc4[nH]c(C(=O)N5C[C@@H](CCl)c6c5cc(OC(=O)Nc5ccccc5)c5[nH]cc(C)c65)cc4c3)oc2c1 [CARZELESIN]
TGI [10]: 56% | TGI [11]: 82% | TGI [12]: 98% | TGI [13]: 79%

CISPLATIN
TGI [14]: 25% | TGI [15]: 34% | TGI [16]: 87% | TGI [17]: 44%
